Assay results from different studies.
Protocols differ between the studies behind these lines.
Target: Serine/threonine-protein kinase/endoribonuclease IRE1 (ERN1, Homo sapiens, UniProt O75460)

Compound	effect on	action	method	cells	tested at	measurement	value
COc1cc(Cl)c(C(=O)N[C@@H](CN[C@H]2CC[C@@H](N)CC2)Cc2ccc(C#N)cc2)cc1-c1ccc(CN[C@H](C)c2ccc(C)cc2)o1	enzyme activity	inhibitor	–	–	1 µM	remaining activity	93%
Cc1cc(NC(=O)c2cccc3cc(-c4cccc5[nH]nc(N)c45)ccc23)ccc1F	enzyme activity	inhibitor	–	–	0.1 µM	activity vs control	87%
O=S(=O)(NC1CCC(c2cc(F)ccc2F)(S(=O)(=O)c2ccc(Cl)cc2)CC1)C(F)(F)F (stereo not shown)	cell-free assay	–	competition with immobilised ligand	–	1 µM	remaining binding	100%
O=C(Nc1cnn(-c2csc(C(=O)NC3COC3)c2)c1)Nc1ccccc1Cl	enzyme activity	inhibitor	–	–	5 µM	remaining activity	94.3%
Cc1ccc(C(=O)Nc2ccc(CN3CCN(C)CC3)c(C(F)(F)F)c2)cc1C#Cc1cnc2cccnn12	enzyme activity	inhibitor	–	–	23.5 nM	remaining activity	81%
CN([C@@H]1CCc2c(CC(=O)O)c3ccccc3n2C1)S(=O)(=O)c1ccc(F)cc1	cell-free assay	–	competition with immobilised ligand	–	1 µM	remaining binding	94%
Cc1cnc(NC2CCOCC2)nc1-n1cnc(C(=O)NC(CN)c2cc(F)cc(Cl)c2)c1 (stereo not shown)	enzyme activity	inhibitor	radiometric	–	1 µM	remaining activity	99%
CCN1CCN(Cc2ccc(NC(=O)c3ccc(C)c(Oc4ccnc5[nH]ccc45)c3)cc2C(F)(F)F)CC1	target engagement in cells	inhibitor	chemoproteomics	Huh-7	10 µM	inhibition	-12.6%
CCCCNc1ncc2c(-c3ccc(F)cc3)nn(C[C@H]3CC[C@H](N)CC3)c2n1	target engagement in cells	inhibitor	chemoproteomics	–	20 mM	inhibition	-1.9%
Cc1sc(C(=O)NC2COC2)cc1-n1cc(NC(=O)Nc2c(F)cccc2Cl)cn1	enzyme activity	inhibitor	–	–	10 µM	remaining activity	94.1%
CN1CC(Oc2cnc(C#N)cc2-c2ccn3nc(NC(=O)C4CC4)cc3c2)C1	enzyme activity	inhibitor	–	–	1 µM	inhibition	4%
CN(c1ccnc(CNc2nc(Nc3ccc4c(c3)CC(=O)N4)ncc2C(F)(F)F)n1)S(C)(=O)=O	cell-free assay	–	competition with immobilised ligand	–	1 µM	remaining binding	49%
Cc1ccc(C(=O)NCc2ccsc2)cc1C#Cc1cn(C(C)C)c2ncnc(N)c12	enzyme activity	inhibitor	–	–	1 µM	activity vs control	100%
COc1cccc2c(NCc3ccccc3)nc(-n3c(N)nc4ccccc43)nc12	target engagement in cells	inhibitor	chemoproteomics	–	20 mM	inhibition	-6.5%
Nc1ncnc2occ(-c3ccc(NC(=O)Nc4cc(C(F)(F)F)ccc4F)cc3)c12	cell-free assay	inhibitor	–	–	20 µM	remaining signal	16%
Cc1ccc(NC(=O)c2ccc(C)c(C(F)(F)F)c2)cc1C#Cc1nn(C2CCC(O)CC2)c2ncnc(N)c12 (stereo not shown)	cell-free assay	–	–	–	10 µM	remaining signal	94%
